Measurements taken from ChEMBL document CHEMBL4007443, “Discovery of Potent Human Glutaminyl Cyclase Inhibitors as Anti-Alzheimer's Agents Based on Rational Design” (J Med Chem, 2017).
Activity calls are given as the source filed them. The rule behind the calls is not given here.

Columns and labels:
[1] = Cytotoxicity against mouse HT22 cells assessed as cell viability at 10 uM after 18 hrs by MTT assay; type: cell-based, HT-22; conditions: read-out: Activity
How it was run: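 HT-22 mouse hippocampal cells grown in DMEM with 10% FBS at 37 °C, 5% CO2. Cells seeded at 5000/well the day before and exposed to compound at 10 µM for 18 h at 37 °C. MTT added for 3 h, formazan dissolved in DMSO, absorbance read at 570 nm. Viability expressed relative to vehicle control (100%).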

Mus musculus [2] = assay: Antialzheimer activity in human amyloid beta (3 to 40) induced acute ICR mouse Alzheimer's disease mouse model assessed as inhibition of amyloid beta (N3pE to 40) formation in brain at 10 mM, icv by sandwich ELISA; type: functional
How it was run: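 Acute model: male ICR mice, 5 weeks old (25 g, n = 4), anaesthetized and given 5 µg human Aβ3-40 in 5 µL PBS by stereotaxic injection into deep cortex/hippocampus (AP -2.0, ML 1.2, DV 1.0 mm from bregma). Inhibitor given by the same intracerebral route or i.p. Brain extracts taken next day; Aβ N3pE-40 quantified by sandwich ELISA. Percent inhibition is relative to vehicle; one-way ANOVA with Bonferroni.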

Mus musculus [3] = species on record: Mus musculus; conditions: ICR, 25 mg/kg
[4] = molecular target: Glutaminyl-peptide cyclotransferase (Mus musculus, UniProt Q9CYK2); assay: Inhibition of mouse glutaminyl cyclase assessed as reduction in conversion of H-Gln-AMC hydrobromide to pGlu-AMC preincubated with substrate for 10 mins followed by enzyme addition by pGAPase coupled fluorometry
Mus musculus [5] = assay: Cognition enhancement activity in 5XFAD Alzheimer's disease mouse model assessed as increase in duration of time spent in target quadrant administered intraperitoneally starting from 19 to 34 weeks of age by Morris water maze test; type: functional
How it was run: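 Male 5XFAD mice (n = 6 vehicle, n = 6 treated) received the compound i.p. from 19 weeks of age for 3 months, housed singly on a 12:12 h light cycle. Morris water maze: four hidden-platform training trials per day for 5 days, scoring escape latency. Probe trial 24 h later with the platform removed, scoring time in the target quadrant.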

Mus musculus [6] = assay: Toxicity in APP/PS1 transgenic Alzheimer's disease mouse model administered via icv for 3 weeks; conditions: in vivo, icv_or_intrathecal, 504 h
Mus musculus [7] = species on record: Mus musculus; assay: animal or person; conditions: ICR, ip, read-out: INH
[8] = Stability in mouse liver microsomes assessed as compound remaining after 30 mins; type: ADME, microsome; conditions: read-out: Stability

Sequence of Glutaminyl-peptide cyclotransferase (Q9CYK2 whole entry): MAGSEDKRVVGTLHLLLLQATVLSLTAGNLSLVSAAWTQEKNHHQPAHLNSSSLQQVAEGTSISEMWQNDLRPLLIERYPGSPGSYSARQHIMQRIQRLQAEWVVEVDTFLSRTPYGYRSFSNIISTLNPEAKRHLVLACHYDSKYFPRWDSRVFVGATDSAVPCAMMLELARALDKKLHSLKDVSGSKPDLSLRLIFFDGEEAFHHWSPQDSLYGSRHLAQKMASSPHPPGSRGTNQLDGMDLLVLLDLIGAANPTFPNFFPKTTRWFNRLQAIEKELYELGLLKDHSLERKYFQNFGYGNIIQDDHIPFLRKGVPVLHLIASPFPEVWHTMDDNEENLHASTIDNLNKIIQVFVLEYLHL

IC50 [4]	remaining at 0.5 h [8]	SMILES	viability at 18 h, 10 µM [1]	inhibition (INH) (Mus musculus [2])	inhibition (Mus musculus [3])	Activity (Mus musculus [5])	Activity (Mus musculus [6])	inhibition in vivo at 25 mg/kg (Mus musculus [7])
		COc1cc(NC(=S)NCCCn2cncc2C)ccc1OCCCCN1CCNCC1	100%	29.2%				
		COc1cc(NC(=S)NCCCn2cncc2C)ccc1OCCCN	100%	64.6%	inactive			
		COc1cc(NC(=S)NCCCn2cncc2C)ccc1OCCCCN(C)C	100%	35.7%				
		COc1cc(NC(=S)NCCCn2cncc2C)ccc1OCCC1CCN(C)CC1	100%	18.7%				
		COc1cc(NC(=S)NCCCn2cncc2C)ccc1OCCc1ccnc(N)c1	100%	38%				
21.5 nM		COc1ccc(NC(=S)NCCCn2cncc2C)cc1OC	100%	41.6%	inactive			
		COc1cc(NC(=S)NCCCn2cncc2C)ccc1OCCCCNc1ncccn1	100%	27.3%				
12.6 nM	50%	COc1cc(NC(=S)NCCCn2cncc2C)ccc1OCCCCc1ccnc(N)c1	100%	66.1%		Active	Non-Toxic	54.7%
		COc1cc(NC(=S)NCCCn2cncc2C)ccc1OCCN1CCNCC1	100%	77.2%				3.6%
